Experiments:
[1] = Unbound brain-to-plasma concentration ratio in mouse at 10 mg/kg, po after 4 hrs; assay type: ADME, organism-based; set-up: dose 10 mg/kg, route oral; settings: brain and plasma (unbound), read-out: K(p,uu,brain)
[2] = Unbound brain-to-plasma concentration ratio in mouse at 10 mg/kg, po after 1 hr; assay type: ADME, organism-based; set-up: dose 10 mg/kg, route oral; settings: brain and plasma (unbound), read-out: K(p,uu,brain)
Brain [3] = experiment: Free drug level in mouse brain at 10 mg/kg, po after 4 hrs; assay type: ADME, organism-based; set-up: dose 10 mg/kg, route oral; settings: in vivo
Brain [4] = experiment: Free drug level in mouse brain at 10 mg/kg, po after 1 hr; assay type: ADME, organism-based; set-up: dose 10 mg/kg, route oral; settings: in vivo
Plasma [5] = experiment: Free plasma concentration in mouse at 10 mg/kg, po after 4 hrs; assay type: ADME, organism-based; set-up: dose 10 mg/kg, route oral; settings: in vivo
[6] = Oral bioavailability in mouse at 10 mg/kg; assay type: ADME, organism-based; settings: in vivo
Plasma [7] = experiment: Free plasma concentration in mouse at 10 mg/kg, po after 1 hr; assay type: ADME, organism-based; set-up: dose 10 mg/kg, route oral; settings: in vivo
[8] = Clearance in mouse at 3 mg/kg, iv and 10 mg/kg, po; assay type: ADME, organism-based; settings: in vivo
[9] = Clearance in mouse liver microsomes at 1 uM after 20 mins by LC-MS/MS analysis in presence of NADPH; assay type: ADME, Microsome
[10] = Drug uptake in Hartley guinea pig CSF at 150 mg/kg, po formulated with 40/10/50 PEG/ethanol/H2O after 3 hrs; assay type: ADME, organism-based, Cavia porcellus, Cerebrospinal fluid; set-up: dose 150 mg/kg, route oral; settings: read-out: Drug uptake
Method in brief: (§1)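 Male Hartley guinea pigs, 6–8 per group, were dosed orally at 4–5 mL/kg and euthanized with intraperitoneal euthasol at set times. CSF (40–100 μL) was collected post-mortem by cisterna magna puncture into tubes containing 10% BSA, then snap-frozen for analysis. Drug concentration was determined in the CSF; plasma and brain were also sampled.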

[11] = Drug uptake in Hartley guinea pig CSF at 50 mg/kg, po formulated with 40/10/50 PEG/ethanol/H2O after 3 hrs; assay type: ADME, organism-based, Cavia porcellus, Cerebrospinal fluid; set-up: dose 50 mg/kg, route oral; settings: read-out: Drug uptake; method in brief: as §1
[12] = Free plasma concentration in Hartley guinea pig at 150 mg/kg, po formulated with 40/10/50 PEG/ethanol/H2O after 3 hrs; assay type: ADME, organism-based, Cavia porcellus; set-up: dose 150 mg/kg, route oral; settings: in vivo
Method in brief: (§2)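 Male Sprague–Dawley rats or male Hartley guinea pigs (6−8 weeks, 250−350 g), 6−8 per group, given vehicle or compound orally at 4−5 mL/kg. At set times after dosing, rats were killed by CO₂ and guinea pigs by ip euthasol (250 mg/kg). Plasma came from cardiac-puncture blood in EDTA. CSF was taken by cisterna magna puncture into 10% BSA and snap frozen.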

[13] = Free plasma concentration in Hartley guinea pig at 50 mg/kg, po formulated with 40/10/50 PEG/ethanol/H2O after 3 hrs; assay type: ADME, organism-based, Cavia porcellus; set-up: dose 50 mg/kg, route oral; settings: in vivo
Method in brief: (§3)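 Male Hartley guinea pigs, 6−8 weeks, 250−350 g, 6−8 per group, given a single oral dose or vehicle at 4−5 mL/kg. Euthanized with euthasol 250 mg/kg ip at set times. Whole blood was taken post-mortem by cardiac puncture into EDTA and centrifuged at 4 °C. Plasma was stored at −20 °C for drug analysis.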

[14] = Clearance in human liver microsomes at 1 uM after 20 mins by LC-MS/MS analysis in presence of NADPH; assay type: ADME, Microsome
[15] = Clearance in cynomolgus monkey liver microsomes at 1 uM after 20 mins by LC-MS/MS analysis in presence of NADPH; assay type: ADME, Macaca fascicularis, Microsome
[16] = Clearance in guinea pig liver microsomes at 1 uM after 20 mins by LC-MS/MS analysis in presence of NADPH; assay type: ADME, Cavia porcellus, Microsome; settings: read-out: CLH
[17] = Clearance in rat liver microsomes at 1 uM after 20 mins by LC-MS/MS analysis in presence of NADPH; assay type: ADME, Microsome
[18] = Drug uptake in Hartley guinea pig CSF at 150 mg/kg, po formulated with 0.5% HPMC/0.5% Tween 80 after 5 hrs; assay type: ADME, organism-based, Cavia porcellus, Cerebrospinal fluid; set-up: dose 150 mg/kg, route oral; settings: read-out: Drug uptake; method in brief: as §1
[19] = Drug uptake in Hartley guinea pig CSF at 75 mg/kg, po formulated with 0.5% HPMC/0.5% Tween 80 after 5 hrs; assay type: ADME, organism-based, Cavia porcellus, Cerebrospinal fluid; set-up: dose 75 mg/kg, route oral; settings: read-out: Drug uptake; method in brief: as §2
[20] = Unbound brain-to-plasma concentration ratio in Hartley guinea pig at 75 mg/kg, po formulated with 0.5% HPMC/0.5% Tween 80 after 5 hrs; assay type: ADME, organism-based, Cavia porcellus; set-up: dose 75 mg/kg, route oral; settings: read-out: K(p,uu,brain)
[21] = Free drug level in Hartley guinea pig brain at 75 mg/kg, po formulated with 0.5% HPMC/0.5% Tween 80 after 5 hrs; assay type: ADME, organism-based, Cavia porcellus; set-up: dose 75 mg/kg, route oral; settings: in vivo; method in brief: as §2
[22] = Free plasma concentration in Hartley guinea pig at 150 mg/kg, po formulated with 0.5% HPMC/0.5% Tween 80 after 5 hrs; assay type: ADME, organism-based, Cavia porcellus; set-up: dose 150 mg/kg, route oral; settings: in vivo; method in brief: as §2
[23] = Free plasma concentration in Hartley guinea pig at 75 mg/kg, po formulated with 0.5% HPMC/0.5% Tween 80 after 5 hrs; assay type: ADME, organism-based, Cavia porcellus; set-up: dose 75 mg/kg, route oral; settings: in vivo; method in brief: as §3

| Structure (SMILES) | Kp uu at 4 h [1] | Kp uu at 1 h [2] | Drug uptake(free) (Brain [3]) | Drug uptake(free) (Brain [4]) | Cp(f) (Plasma [5]) | bioavailability [6] | Cp(f) (Plasma [7]) | clearance [8] | CLhep predicted at 1 µM [9] | CLhep predicted at 1 µM [14] | CLhep predicted at 1 µM [15] | CLint scaled at 1 µM [16] | CLhep predicted at 1 µM [17] | also measured |
| --- | --- | --- | --- | --- | --- | --- | --- | --- | --- | --- | --- | --- | --- | --- |
| CN1C(=O)C2(CC(C)(C)Cc3ccc(-c4cccnc4F)cc32)N=C1N (racemic) | 0.18 | 0.08 | 5.1 nM | 3.7 nM | 29 nM | 62% | 47 nM | 67 mL/min/kg | 59 mL/min/kg |  |  |  |  |  |
| CC1(C)Cc2ccc(-c3cncnc3)cc2C2(COC(N)=N2)C1 (racemic) | 1.1 | 1 | 13 nM | 120 nM | 12 nM | 34% | 120 nM | 126 mL/min/kg | 16 mL/min/kg |  |  |  |  |  |
| CN1C(=O)[C@]2(CC(C)(C)Cc3ccc(-c4cccnc4F)cc32)N=C1N |  |  |  |  |  |  |  |  | 24 mL/min/kg | 3 mL/min/kg | 12 mL/min/kg | 26 mL/min/kg | 60 mL/min/kg | concentration at 5 h [18]: 247 nM; concentration at 5 h [19]: 20 nM; Kp uu at 5 h [20]: 0.037; Drug uptake(free) [21]: 11 nM; Cp(f) [22]: 562 nM; Cp(f) [23]: 304 nM |

Further lines, with some results ahead:

| Kp uu at 4 h [1] | Kp uu at 1 h [2] | Drug uptake(free) (Brain [3]) | Drug uptake(free) (Brain [4]) | Cp(f) (Plasma [5]) | bioavailability [6] | Cp(f) (Plasma [7]) | clearance [8] | CLhep predicted at 1 µM [9] | CLhep predicted at 1 µM [14] | CLhep predicted at 1 µM [15] | CLint scaled at 1 µM [16] | CLhep predicted at 1 µM [17] | Structure (SMILES) | also measured |
| --- | --- | --- | --- | --- | --- | --- | --- | --- | --- | --- | --- | --- | --- | --- |
|  |  |  |  |  |  |  |  | 23 mL/min/kg | 3 mL/min/kg | 29 mL/min/kg | 12 mL/min/kg | 28 mL/min/kg | CC1(C)Cc2ccc(-c3cncnc3)cc2[C@@]2(COC(N)=N2)C1 | concentration at 3 h [10]: 5610 nM; concentration at 3 h [11]: 888 nM; Cp(f) [12]: 6673 nM; Cp(f) [13]: 3019 nM |
| 0.46 | 0.29 | 1.6 nM | 0.7 nM | 3.6 nM | 52% | 2.2 nM | 69 mL/min/kg | 47 mL/min/kg |  |  |  |  | CN1C(=O)C2(CC(C)(C)Sc3ccc(-c4cc(F)cc(Cl)c4)cc32)N=C1N (racemic) |  |
| 0.22 | 0.09 | 7 nM | 3.8 nM | 32 nM | 79% | 42 nM | 12 mL/min/kg | 15 mL/min/kg |  |  |  |  | CN1C(=O)C2(CC(C)(C)Oc3ccc(-c4cc(F)cc(Cl)c4)cc32)N=C1N (racemic) |  |
